Key:
Details in all cases: in vivo
Mus musculus [1] = species on record: Mus musculus; assay: Biodistribution of [225Ac]-labeled compound in normal mice blood after 120 hr; assay type: ADME, organism-based
Mus musculus [2] = species on record: Mus musculus; assay: Biodistribution of [225Ac]-labeled compound in normal mice liver after 1 hr; assay type: ADME, organism-based
Mus musculus [3] = species on record: Mus musculus; assay: Biodistribution of [225Ac]-labeled compound in normal mice blood after 4 hr; assay type: ADME, organism-based
Mus musculus [4] = species on record: Mus musculus; assay: Biodistribution of [225Ac]-labeled compound in normal mice liver after 4 hr; assay type: ADME, organism-based
Mus musculus [5] = species on record: Mus musculus; assay: Biodistribution of [225Ac]-labeled compound in normal mice kidney after 1 hr; assay type: ADME, organism-based
Mus musculus [6] = species on record: Mus musculus; assay: Biodistribution of [225Ac]-labeled compound in normal mice bone after 1 hr; assay type: ADME, organism-based, Bone element
Mus musculus [7] = species on record: Mus musculus; assay: Biodistribution of [225Ac]-labeled compound in normal mice spleen after 120 hr; assay type: ADME, organism-based
Mus musculus [8] = species on record: Mus musculus; assay: Biodistribution of [225Ac]-labeled compound in normal mice bone after 120 hr; assay type: ADME, organism-based, Bone element
Mus musculus [9] = species on record: Mus musculus; assay: Biodistribution of [225Ac]-labeled compound in normal mice heart after 4 hr; assay type: ADME, organism-based
Mus musculus [10] = species on record: Mus musculus; assay: Biodistribution of [225Ac]-labeled compound in normal mice liver after 120 hr; assay type: ADME, organism-based
Mus musculus [11] = species on record: Mus musculus; assay: Biodistribution of [225Ac]-labeled compound in normal mice spleen after 24 hr; assay type: ADME, organism-based
Mus musculus [12] = species on record: Mus musculus; assay: (§1) Biodistribution of [225Ac]-labeled compound in normal mice kidney after 120 hr; assay type: ADME, organism-based
Procedure, shortened: (§2)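 Normal female BALB/c mice received 2.5 µCi of 225Ac complex in 200 µL MES buffer (pH 6.2) by tail-vein injection. All complexes except Ac-acetate were Chelex-purified (0.1 M NH4OAc, pH 5.0) beforehand. Three to five animals were killed per time point. Tissues were weighed and counted for 225Ac 4 h later to allow nuclear equilibration, against external standards from the dose dilutions. Results are expressed as %ID/g.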

Mus musculus [13] = species on record: Mus musculus; assay: Biodistribution of [225Ac]-labeled compound in normal mice blood after 24 hr; assay type: ADME, organism-based
Mus musculus [14] = species on record: Mus musculus; assay: Biodistribution of [225Ac]-labeled compound in normal mice spleen after 4 hr; assay type: ADME, organism-based
Mus musculus [15] = species on record: Mus musculus; assay: Biodistribution of [225Ac]-labeled compound in normal mice heart after 1 hr; assay type: ADME, organism-based
Mus musculus [16] = species on record: Mus musculus; assay: Biodistribution of [225Ac]-labeled compound in normal mice liver after 24 hr; assay type: ADME, organism-based
Mus musculus [17] = species on record: Mus musculus; assay: Biodistribution of [225Ac]-labeled compound in normal mice heart after 24 hr; assay type: ADME, organism-based
Mus musculus [18] = species on record: Mus musculus; assay: Biodistribution of [225Ac]-labeled compound in normal mice kidney after 4 hr; assay type: ADME, organism-based; procedure, shortened: as §2
Mus musculus [19] = species on record: Mus musculus; assay: Biodistribution of [225Ac]-labeled compound in normal mice kidney after 24 hr; assay type: ADME, organism-based
Mus musculus [20] = species on record: Mus musculus; assay: Biodistribution of [225Ac]-labeled compound in normal mice bone after 24 hr; assay type: ADME, organism-based, Bone element
Mus musculus [21] = species on record: Mus musculus; assay: Biodistribution of [225Ac]-labeled compound in normal mice spleen after 1 hr; assay type: ADME, organism-based
Mus musculus [22] = species on record: Mus musculus; assay: Biodistribution of [225Ac]-labeled compound in normal mice heart after 120 hr; assay type: ADME, organism-based
Mus musculus [23] = species on record: Mus musculus; assay: Biodistribution of [225Ac]-labeled compound in normal mice bone after 4 hr; assay type: ADME, organism-based, Bone element
Mus musculus [24] = species on record: Mus musculus; assay: Biodistribution of [225Ac]-labeled compound in normal mice blood after 1 hr; assay type: ADME, organism-based
Mus musculus [25] = species on record: Mus musculus; assay: as §1; assay type: ADME, organism-based; remark: listed apart in the source

SMILES	ID/g (Mus musculus [1]) [%]	ID/g (Mus musculus [2]) [%]	ID/g (Mus musculus [3]) [%]	ID/g (Mus musculus [4]) [%]	ID/g (Mus musculus [5]) [%]	ID/g (Mus musculus [6]) [%]	ID/g (Mus musculus [7]) [%]	ID/g (Mus musculus [8]) [%]	ID/g (Mus musculus [9]) [%]	ID/g (Mus musculus [10]) [%]	ID/g (Mus musculus [11]) [%]	ID/g (Mus musculus [13]) [%]	ID/g (Mus musculus [14]) [%]	ID/g (Mus musculus [15]) [%]	ID/g (Mus musculus [16]) [%]	ID/g (Mus musculus [17]) [%]	ID/g (Mus musculus [18]) [%]	ID/g (Mus musculus [19]) [%]	ID/g (Mus musculus [20]) [%]	ID/g (Mus musculus [21]) [%]	further results
O=C(O)CN(CC(=O)O)[C@H](Cc1ccc([N+](=O)[O-])cc1)CN(CC(=O)O)[C@@H]1CCCC[C@H]1N(CC(=O)O)CC(=O)O	< 0.01	8.85	< 0.01	12.9	4.55	4.34	5.41	4.18	1.51	23.9	0.63	< 0.01	0.4	1.99	12.8	0.43	3.36	1.71	4.65	0.71	ID/g (Mus musculus [12]): 1.51%; ID/g (Mus musculus [22]): 0.6%; ID/g (Mus musculus [23]): 4.44%; ID/g (Mus musculus [24]): 0.86%
O=C(O)CN1CCN(CC(=O)O)CCN(CC(=O)O)CCN(CC(=O)O)CCN(CC(=O)O)CC1	< 0.01	12	< 0.01	16.4	5.6	1.75	1.63	1.6	2.34	22.3	0.8	< 0.01	0.59	2.65	14.7	0.68	3.47	1.64	1.51	0.83	ID/g (Mus musculus [12]): 1.28%; ID/g (Mus musculus [22]): 0.39%; ID/g (Mus musculus [23]): 1.6%; ID/g (Mus musculus [24]): 1.33%
O=C(O)CN1CCN(CC(=O)O)CCN(CC(=O)O)CCN(CC(=O)O)CCN(CC(=O)O)CCN(CC(=O)O)CC1	< 0.01	0.17	< 0.01	0.23	0.72	0.06	0.03	0.02	0.032	0.26	0.03	< 0.01	0.027	0.06	0.19	< 0.01	0.71	0.43	< 0.01	0.05	ID/g (Mus musculus [22]): 0.03%; ID/g (Mus musculus [23]): 0.025%; ID/g (Mus musculus [24]): 0.03%; ID/g (Mus musculus [25]): 0.25%
O=C(O)CN1CCN(CC(=O)O)CCN(CC(=O)O)C(Cc2ccc([N+](=O)[O-])cc2)CN(CC(=O)O)CC1 (stereo unspecified)	< 0.01	1.15	< 0.01	2.04	1.23	1.54	0.03	2.87	0.12	3.29	0.03	< 0.01	0.04	0.16	1.29	0.04	0.8	0.48	0.98	0.06	ID/g (Mus musculus [22]): 0.11%; ID/g (Mus musculus [23]): 1.76%; ID/g (Mus musculus [24]): 0.24%; ID/g (Mus musculus [25]): 0.27%

— ChEMBL document CHEMBL1132327, “Improved in vivo stability of actinium-225 macrocyclic complexes” (J Med Chem, 1999)
